# In ChEMBL document CHEMBL4346706, “Anti-trypanosomal activity of doubly modified salinomycin derivatives” (Eur J Med Chem, 2019):
# Calls of active or inactive are those of the source. The rule behind the calls is not given here.
# Experiments:
# Trypanosoma brucei [1] = assay: Antitrypanosomal activity against bloodstream form of Trypanosoma brucei 427-221a assessed as growth inhibition measured after 72 hrs by resazurin dye based assay
# [2] = Cytotoxicity against human HL60 cells assessed as growth inhibition after 24 hrs by resazurin dye based assay; format: cell-based, HL-60
# How it was run: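 HL-60 cells seeded at 5 × 10^4 ml^-1 in Baltz medium with 16.7% heat-inactivated bovine serum, 0.9% DMSO. 37 °C, 5% CO2. Tenfold dilutions from 100 μM to 1 pM. After 24 h, resazurin added and incubation continued a further 48 h. Absorbance read at 570 nm, reference 630 nm. GI50 by linear interpolation against DMSO-only wells. Mean ± SD of three independent experiments.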
# [3] = Selectivity index, ratio of GI50 for human HL60 cells to GI50 for bloodstream form of Trypanosoma brucei 427-221a; format: toxicity; details: read-out: RatioGI50
# Trypanosoma brucei [4] = assay: Antitrypanosomal activity against bloodstream form of Trypanosoma brucei 427-221a assessed as increase in iono-phoresis by measuring cell swelling at 100 uM measured every 10 mins for 1 hr by light scattering based microplate reader analysis; format: functional, organism-based
# How it was run: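 Light-scattering swelling assay. Bloodstream forms at 5 × 10^7 cells ml^-1 in Baltz medium with 100 μM ionophore and 0.9% DMSO; controls had DMSO only. Absorbance at 490 nm read every 10 min for one hour. A fall in absorbance is taken as a rise in cell volume. Means of three experiments.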
# [5] = Antiproliferative activity against human HMLER cells assessed as reduction in cell viability after 72 hrs by Cell-Titer Blue reagent based fluorescence microplate reader analysis; format: functional
GI50 (Trypanosoma brucei [1]) [µM],Structure (SMILES),GI50 at 24 h [2] [µM],selectivity ratio [3],Activity (Trypanosoma brucei [4]),IC50 [5] [µM]
3.06,C#CCNC(=O)[C@H](CC)[C@H]1CC[C@H](C)[C@H]([C@@H](C)[C@H](O)[C@H](C)C(=O)[C@H](CC)[C@H]2O[C@]3(C=C[C@@H](O)[C@]4(CC[C@@](C)([C@H]5CC[C@](O)(CC)[C@H](C)O5)O4)O3)[C@H](C)C[C@@H]2C)O1,35.5,11.6,–,–
2.99,CC[C@@H](C(=O)[C@@H](C)[C@@H](O)[C@H](C)[C@@H]1O[C@@H]([C@@H](CC)C(=O)NCCc2ccc(F)cc2)CC[C@@H]1C)[C@H]1O[C@]2(C=CC(=O)[C@]3(CC[C@@](C)([C@H]4CC[C@](O)(CC)[C@H](C)O4)O3)O2)[C@H](C)C[C@@H]1C,94.7,31.7,–,–
3.18,C#CCNC(=O)[C@H](CC)[C@H]1CC[C@H](C)[C@H]([C@@H](C)[C@H](O)[C@H](C)C(=O)[C@H](CC)[C@H]2O[C@]3(C=CC(=O)[C@]4(CC[C@@](C)([C@H]5CC[C@](O)(CC)[C@H](C)O5)O4)O3)[C@H](C)C[C@@H]2C)O1,38.6,12.1,–,–
0.032,Cc1ccc(C(=O)Nc2ccc(S(=O)(=O)O)c3cc(S(=O)(=O)O)cc(S(=O)(=O)O)c23)cc1NC(=O)c1cccc(NC(=O)Nc2cccc(C(=O)Nc3cc(C(=O)Nc4ccc(S(=O)(=O)O)c5cc(S(=O)(=O)O)cc(S(=O)(=O)O)c45)ccc3C)c2)c1 [SURAMIN],> 100,> 3120,–,–
3.01,CC[C@@H](C(=O)[C@@H](C)[C@@H](O)[C@H](C)[C@@H]1O[C@@H]([C@@H](CC)C(=O)OCC(F)(F)F)CC[C@@H]1C)[C@H]1O[C@]2(C=CC(=O)[C@]3(CC[C@@](C)([C@H]4CC[C@](O)(CC)[C@H](C)O4)O3)O2)[C@H](C)C[C@@H]1C,> 100,> 33.2,–,–
0.17,CC[C@@H](C(=O)[C@@H](C)[C@@H](O)[C@H](C)[C@@H]1O[C@@H]([C@@H](CC)C(=O)ONC(=O)c2ccccc2)CC[C@@H]1C)[C@H]1O[C@]2(C=C[C@@H](O)[C@]3(CC[C@@](C)([C@H]4CC[C@](O)(CC)[C@H](C)O4)O3)O2)[C@H](C)C[C@@H]1C,3.58,21.1,–,–
0.035,CC[C@@H](C(=O)[C@@H](C)[C@@H](O)[C@H](C)[C@@H]1O[C@@H]([C@@H](CC)C(=O)ONC(=O)c2ccccc2O)CC[C@@H]1C)[C@H]1O[C@]2(C=C[C@@H](O)[C@]3(CC[C@@](C)([C@H]4CC[C@](O)(CC)[C@H](C)O4)O3)O2)[C@H](C)C[C@@H]1C,2.12,60.6,inactive,–
3.03,C#CCOC(=O)[C@H](CC)[C@H]1CC[C@H](C)[C@H]([C@@H](C)[C@H](O)[C@H](C)C(=O)[C@H](CC)[C@H]2O[C@]3(C=CC(=O)[C@]4(CC[C@@](C)([C@H]5CC[C@](O)(CC)[C@H](C)O5)O4)O3)[C@H](C)C[C@@H]2C)O1,29.6,9.8,–,–
3.04,C#CCNC(=O)[C@H](CC)[C@H]1CC[C@H](C)[C@H]([C@@H](C)[C@H](O)[C@H](C)C(=O)[C@H](CC)[C@H]2O[C@]3(C=C[C@@H](NCC#C)[C@]4(CC[C@@](C)([C@H]5CC[C@](O)(CC)[C@H](C)O5)O4)O3)[C@H](C)C[C@@H]2C)O1,38.9,12.8,–,–
0.037,CC[C@@H](C(=O)[C@@H](C)[C@@H](O)[C@H](C)[C@@H]1O[C@@H]([C@@H](CC)C(=O)O)CC[C@@H]1C)[C@H]1O[C@]2(C=CC(=O)[C@]3(CC[C@@](C)([C@H]4CC[C@](O)(CC)[C@H](C)O4)O3)O2)[C@H](C)C[C@@H]1C,9.21,252,Active,–
2.93,C#CCOC(=O)[C@H](CC)[C@H]1CC[C@H](C)[C@H]([C@@H](C)[C@H](O)[C@H](C)C(=O)[C@H](CC)[C@H]2O[C@]3(C=C[C@@H](O)[C@]4(CC[C@@](C)([C@H]5CC[C@](O)(CC)[C@H](C)O5)O4)O3)[C@H](C)C[C@@H]2C)O1,30,10.2,–,–
2.9,CC[C@@H](C(=O)[C@@H](C)[C@@H](O)[C@H](C)[C@@H]1O[C@@H]([C@@H](CC)C(=O)OCC(F)(F)F)CC[C@@H]1C)[C@H]1O[C@]2(C=C[C@@H](O)[C@]3(CC[C@@](C)([C@H]4CC[C@](O)(CC)[C@H](C)O4)O3)O2)[C@H](C)C[C@@H]1C,32.5,11.2,–,–
0.034,CC[C@@H](C(=O)[C@@H](C)[C@@H](O)[C@H](C)[C@@H]1O[C@@H]([C@@H](CC)C(=O)ONC(=O)c2ccccc2O)CC[C@@H]1C)[C@H]1O[C@]2(C=CC(=O)[C@]3(CC[C@@](C)([C@H]4CC[C@](O)(CC)[C@H](C)O4)O3)O2)[C@H](C)C[C@@H]1C,1.93,56.8,inactive,–
0.032,CC[C@@H](C(=O)[C@@H](C)[C@@H](O)[C@H](C)[C@@H]1O[C@@H]([C@@H](CC)C(=O)ONC(=O)c2ccccc2)CC[C@@H]1C)[C@H]1O[C@]2(C=CC(=O)[C@]3(CC[C@@](C)([C@H]4CC[C@](O)(CC)[C@H](C)O4)O3)O2)[C@H](C)C[C@@H]1C,2.24,70,inactive,–

Structure (SMILES),GI50 (Trypanosoma brucei [1]) [µM],GI50 at 24 h [2] [µM],selectivity ratio [3],Activity (Trypanosoma brucei [4]),IC50 [5] [µM]
CC[C@@H](C(=O)[C@@H](C)[C@@H](O)[C@H](C)[C@@H]1O[C@@H]([C@@H](CC)C(=O)NCCc2ccc(F)cc2)CC[C@@H]1C)[C@H]1O[C@]2(C=C[C@@H](O)[C@]3(CC[C@@](C)([C@H]4CC[C@](O)(CC)[C@H](C)O4)O3)O2)[C@H](C)C[C@@H]1C,2.87,11.6,4,–,–
CC[C@@H](C(=O)[C@@H](C)[C@@H](O)[C@H](C)[C@@H]1O[C@@H]([C@@H](CC)C(=O)O)CC[C@@H]1C)[C@H]1O[C@]2(C=C[C@@H](O)[C@]3(CC[C@@](C)([C@H]4CC[C@](O)(CC)[C@H](C)O4)O3)O2)[C@H](C)C[C@@H]1C [SALINOMYCIN],0.21,6.63,31.6,–,–
C#CCN[C@@H]1C=C[C@]2(O[C@H]([C@@H](CC)C(=O)[C@@H](C)[C@@H](O)[C@H](C)[C@@H]3O[C@@H]([C@@H](CC)C(=O)O)CC[C@@H]3C)[C@@H](C)C[C@H]2C)O[C@@]12CC[C@@](C)([C@H]1CC[C@](O)(CC)[C@H](C)O1)O2,0.035,10.5,300,Active,0.1
